According to ChEMBL document CHEMBL1153567, “Synthesis of novel pyrazole derivatives and evaluation of their antidepressant and anticonvulsant activities” (2009):
Active and inactive are the calls of the source. The rule behind the calls is not given here.

Tests used:
Mus musculus [1] = assay: Antidepressant activity in Swiss-Webster mouse assessed as reduction in duration of immobility time at 10 mg/kg, ip by tail suspension behavioral despair test; type: functional; set-up: scale not given: the % may be the effect or the level left; conditions: route intraperitoneal
Summary of the method: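 Tail suspension test in mice (n = 6/group; 22 ± 3 °C, 60 ± 5% humidity, 12 h light cycle, acclimated ≥2 days). Doses given ip in 0.5% w/v CMC at 0.5 mL/100 g; controls received CMC, imipramine 10 mg kg⁻¹ ip as reference. After 1 h, mice hung by tape 1 cm from the tail tip, 80 cm above the floor. Passive, motionless immobility timed over 6 min; mean ± S.E.M. and % change from control.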

Mus musculus [2] = assay: Antidepressant activity in Swiss-Webster mouse assessed as reduction in duration of immobility time at 10 mg/kg, ip by tail suspension behavioral despair test relative to imipramine; type: functional; set-up: scale not given: the % may be the effect or the level left; conditions: route intraperitoneal
Mus musculus [3] = assay: Anticonvulsant activity in Swiss-Webster mouse assessed as protection against PTZ-induced clonic seizures at 20 mg/kg, ip administered 1 hr before PTZ; type: functional; conditions: route intraperitoneal
Summary of the method: (§1)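 Mice (n = 6/group), kept at 22 ± 3 °C, 60 ± 5% humidity, 12 h light/dark cycle, acclimated ≥2 days, free food and water. Agents given ip in 0.5% w/v CMC in water at 0.5 mL/100 g. After 1 h, PTZ 100 mg kg⁻¹ ip (0.5% solution). Observed 30 min; no clonic spasm episode lasting ≥5 s counted as protection. % protection = (control − treated convulsions)/control × 100.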

Mus musculus [4] = assay: Anticonvulsant activity in Swiss-Webster mouse assessed as protection against PTZ-induced clonic seizures at 30 mg/kg, ip administered 1 hr before PTZ; type: functional, organism-based; set-up: dose 30 mg/kg; summary of the method: as §1
Mus musculus [5] = assay: Anticonvulsant activity in Swiss-Webster mouse assessed as protection against PTZ-induced clonic seizures at 20 mg/kg, ip administered 1 hr before PTZ

CN(C)CCCN1c2ccccc2CCc2ccccc21 [IMIPRAMINE]
Activity (Mus musculus [1]): 45.75%

CCOC(=O)c1[nH]n(C(=O)c2ccccc2)c(=O)c1C#N
Activity (Mus musculus [2]): 71.8% | Activity (Mus musculus [3]): 74.5% | Activity (Mus musculus [4]): Active | Activity (Mus musculus [1]): 24.41%

O=C(NNC(=O)c1ccccc1)c1ccccc1
Activity (Mus musculus [3]): 65.1% | Activity (Mus musculus [1]): 71.96%

O=C1NC(=O)C(c2ccccc2)(c2ccccc2)N1
Activity (Mus musculus [5]): Active

CCOC(=O)c1[nH]n(C(=O)c2ccccn2)c(=O)c1C#N
Activity (Mus musculus [2]): 86.1% | Activity (Mus musculus [3]): 53.7% | Activity (Mus musculus [1]): 36.99%

N#CC1=C(N)N(C(=O)c2cc3ccccc3[nH]2)NC1(C#N)C#N
Activity (Mus musculus [1]): 17.67%

CCOC(=O)c1[nH]n(C(=O)c2cccs2)c(=O)c1C#N
Activity (Mus musculus [2]): 66.4% | Activity (Mus musculus [3]): 78.7% | Activity (Mus musculus [4]): Active | Activity (Mus musculus [1]): 18.33%

O=C(NNC(=O)c1ccccn1)c1ccccn1
Activity (Mus musculus [2]): 80.2% | Activity (Mus musculus [1]): 32.39%

CCOC(=O)c1[nH]n(C(=O)c2cc3ccccc3[nH]2)c(=O)c1C#N
Activity (Mus musculus [2]): 78.1% | Activity (Mus musculus [3]): 74% | Activity (Mus musculus [4]): Active | Activity (Mus musculus [1]): 30.54%

N#CC1=C(N)N(C(=O)c2ccccn2)NC1(C#N)C#N
Activity (Mus musculus [2]): 88.6% | Activity (Mus musculus [1]): 38.76%

O=C(NNC(=O)c1cc2ccccc2[nH]1)c1cc2ccccc2[nH]1
Activity (Mus musculus [1]): 17.8%

N#CC1=C(N)N(C(=O)c2ccccc2)NC1(C#N)C#N
Activity (Mus musculus [1]): 9.37%

O=C(NNC(=O)c1cccs1)c1cccs1
Activity (Mus musculus [1]): 72.22%

N#CC1=C(N)N(C(=O)c2cccs2)NC1(C#N)C#N
Activity (Mus musculus [3]): 56.8% | Activity (Mus musculus [1]): 10.6%
